According to ChEMBL document CHEMBL5154667, “Discovery of 9,10-dihydrophenanthrene derivatives as SARS-CoV-2 3CLpro inhibitors for treating COVID-19” (Eur J Med Chem, 2022):

How the values were obtained:
[1] = target: T1, Replicase polyprotein 1ab (Severe acute respiratory syndrome coronavirus 2, UniProt P0DTD1); experiment: Inhibition of SARS-CoV-2 3CL protease using Dabcyl-KNSTLQSGLRKE-Edan as substrate incubated for 30 mins and measured by FRET assay
Summary of the method: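 Recombinant SARS-CoV-2 3CLpro, expressed and purified in-house, at 4 μg/mL final. Preincubated with compound (in DMSO) for 30 min at 37 °C in 0.1 M PBS pH 7.4 with 1 mM EDTA. Mean ± SD of at least three independent experiments.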

[2] = target: T1, Replicase polyprotein 1ab; experiment: Mixed type inhibition of SARS-CoV-2 3CL protease using Dabcyl-KNSTLQSGLRKE-Edan as substrate incubated for 30 mins and measured by Lineweaver-Burk plot analysis
[3] = target: Replicase polyprotein 1ab (Severe acute respiratory syndrome-related coronavirus, UniProt P0C6X7); experiment: Inhibition of SARS-CoV 3CL protease using Dabcyl-KNSTLQSGLRKE-Edan as substrate incubated for 30 mins and measured by FRET assay
Summary of the method: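 SARS-CoV 3CLpro, expressed and purified in-house like the SARS-CoV-2 enzyme, at 30 μg/mL final. Preincubated with compound for 30 min at 37 °C in 0.1 M PBS pH 7.4 with 1 mM EDTA. Mean ± SD of at least three independent runs.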

[4] = Stability of the compound in simulated gastric fluid; format: ADME; conditions: simulated gi fluid
Summary of the method: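 Simulated gastric fluid: pepsin 400 mg and 656 μL 1 M HCl in 40 mL water. Analyte 20 μM in SGF at 37 °C, sampled 0–90 min. Quenched with equal volume cold acetonitrile, centrifuged (20,000×g, 4 °C, 30 min), analysed by LC-UV.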

[5] = Stability in human plasma measured by LC-UV analysis; format: ADME, cell-free
Summary of the method: (§1)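 Incubated at 37 °C in 100 mM PBS pH 7.4, as printed for the human plasma stability test. Sampled at 0, 15, 30 min and 1–12 h; proteins precipitated with cold acetonitrile. Centrifuged at 20,000×g, 4 °C, 30 min; supernatant analysed by LC-UV.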

[6] = Metabolic stability in human liver microsomes assessed as CYP-mediated metabolism at 20 uM and measured as half-life by LC-UV analysis; format: ADME, Microsome
[7] = Metabolic stability in human liver microsomes assessed as UGT-mediated metabolism at 20 uM and measured as half-life by LC-UV analysis; format: ADME, Microsome
Summary of the method: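 Phase II: compound 20 μM with HLMs 0.2 mg/mL in 50 mM Tris-HCl pH 7.4 with 5 mM MgCl₂. After 3 min at 37 °C, started with 2 mM UDPGA. Quenched with cold acetonitrile at 0–90 min, centrifuged, supernatant analysed by LC-UV for half-life. 7-Hydroxycoumarin was the reference substrate.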

[8] = Stability in human plasma assessed as half-life measured by LC-UV analysis; format: ADME, cell-free; summary of the method: as §1

SMILES	IC50 [1]	further results
CC(=O)OCC1Cc2c(-c3ccncn3)cccc2-c2c(O)ccc(C)c21 (stereo not given)	> 100 µM	
CC(=O)OCC1Cc2c(-c3cc(-c4ccccc4)ccn3)cccc2-c2c(O)ccc(C3CCCCC3)c21 (stereo not given)	8.54 µM	
CC(=O)OCC1Cc2c(-c3ccccn3)ccc(C)c2-c2c(O)ccc(C)c21 (stereo not given)	> 100 µM	
CC(=O)OCC1Cc2c(-c3ncccn3)cccc2-c2c(O)ccc(C)c21 (stereo not given)	> 100 µM	
CC(=O)OCC1Cc2c(-c3ccc(Br)cn3)cccc2-c2c(O)ccc(-c3ccc(Br)cc3)c21 (stereo not given)	6.73 µM	
CC(=O)OCC1Cc2c(-c3ccc(Cl)cn3)cccc2-c2c(O)ccc(C)c21 (stereo not given)	35.8 µM	
CC(=O)OCC1Cc2c(cccc2-c2ncnc3c2ncn3CC2CC2)-c2c(O)ccc(C)c21 (stereo not given)	> 100 µM	
CC(=O)OCC1Cc2c(-c3ccccn3)cccc2-c2c(O)ccc(-c3ccc(C#N)cc3)c21 (stereo not given)	19.3 µM	
OCC1Cc2c(-c3cc(-c4ccccc4)ccn3)cccc2-c2c(O)ccc(-c3ccc(Br)cc3)c21 (stereo not given)	1.55 µM	Ki [2]: 6.09 µM; IC50 [3]: 5.35 µM; Stability [4]: Stable; Stability [5]: Stable; t1/2 [6]: > 1.5 h; t1/2 [7]: > 1.5 h
CC(=O)OCC1Cc2c(-c3cc(Cl)ccn3)cccc2-c2c(O)ccc(-c3ccc(Br)cc3)c21 (stereo not given)	4.79 µM	IC50 [3]: 5.44 µM
COc1ccc(-c2ccccn2)c2c1-c1c(O)ccc(C)c1C(COC(C)=O)C2 (stereo not given)	> 100 µM	
CC(=O)OCC1Cc2c(-c3cc(C=O)ccn3)cccc2-c2c(O)ccc(-c3ccc(Br)cc3)c21 (stereo not given)	3.32 µM	IC50 [3]: 3.2 µM
OCC1Cc2c(-c3ccc(F)cn3)cccc2-c2c(O)ccc(-c3ccc(Br)cc3)c21 (stereo not given)	5.39 µM	
O=Cc1ccnc(-c2cccc3c2CC(CO)c2c(-c4ccc(Br)cc4)ccc(O)c2-3)c1 (stereo not given)	1.81 µM	Ki [2]: 7.64 µM; IC50 [3]: 5.32 µM; Stability [4]: Stable; t1/2 [8]: 8.97 h; t1/2 [6]: 32.09 h; t1/2 [7]: 81.88 h
CC(=O)OCC1Cc2c(-c3cc(C#N)ccn3)cccc2-c2c(O)ccc(-c3ccc(Br)cc3)c21 (stereo not given)	10.3 µM	
CC(=O)OCC1Cc2c(-c3ccccn3)ccc(Br)c2-c2c(O)ccc(C)c21 (stereo not given)	> 100 µM	
CC(=O)OCC1Cc2c(-c3cc(N4CCCC4)ccn3)cccc2-c2c(O)ccc(-c3ccc(Br)cc3)c21 (stereo not given)	11.2 µM	
CC(=O)OCC1Cc2c(-c3ccc(NCc4ccccc4)cn3)cccc2-c2c(O)ccc(-c3ccc(Br)cc3)c21 (stereo not given)	3.31 µM	IC50 [3]: 5.79 µM
CC(=O)OCC1Cc2c(cccc2-n2cccn2)-c2c(O)ccc(C)c21 (stereo not given)	> 100 µM	
CC(=O)OCC1Cc2c(-c3ccc(C)cn3)cccc2-c2c(O)ccc(-c3ccc(Br)cc3)c21 (stereo not given)	5.25 µM	
CC(=O)OCC1Cc2c(-c3ccccn3)cc(C)cc2-c2c(O)ccc(C)c21 (stereo not given)	57.7 µM	
C=CCn1cnc2c(-c3cccc4c3CC(COC(C)=O)c3c(C)ccc(O)c3-4)ncnc21 (stereo not given)	> 100 µM	
CC(=O)OCC1Cc2c(-c3cc(C)ccn3)cccc2-c2c(O)ccc(C)c21 (stereo not given)	68.2 µM	
CC(=O)OCC1Cc2c(-c3ccccn3)cccc2-c2c(O)ccc(C3CCCCC3)c21 (stereo not given)	9.06 µM	
CC(=O)OCC1Cc2c(-c3ccc(Cl)cn3)cccc2-c2c(O)ccc(-c3ccc(Br)cc3)c21 (stereo not given)	2.72 µM	IC50 [3]: 4.06 µM
CC(=O)OCC1Cc2c(cccc2-c2nccc3ccccc23)-c2c(O)ccc(C)c21 (stereo not given)	14.2 µM	
CC(=O)OCC1Cc2c(-c3cc(N4CCOCC4)ccn3)cccc2-c2c(O)ccc(-c3ccc(Br)cc3)c21 (stereo not given)	7.39 µM	

SMILES	IC50 [1]	further results
CC(=O)OCC1Cc2c(-c3ccc(N(C)C)cn3)cccc2-c2c(O)ccc(-c3ccc(Br)cc3)c21 (stereo not given)	3.66 µM	IC50 [3]: 5.92 µM
CC(=O)OCC1Cc2c(-c3ccc(F)cn3)cccc2-c2c(O)ccc(C)c21 (stereo not given)	66.8 µM	
N#Cc1ccc(-c2cccc3c2CC(CO)c2c(-c4ccc(Br)cc4)ccc(O)c2-3)nc1 (stereo not given)	10.7 µM	
CC(=O)OCC1Cc2c(-c3ccc(C(C)=O)cn3)cccc2-c2c(O)ccc(-c3ccc(Br)cc3)c21 (stereo not given)	5.83 µM	
CC(=O)OCC1Cc2c(-c3ccc(C#N)cn3)cccc2-c2c(O)ccc(-c3ccc(Br)cc3)c21 (stereo not given)	2.78 µM	IC50 [3]: 7.12 µM
CC(=O)OCC1Cc2c(ccc(C)c2-c2ccccn2)-c2c(O)ccc(C)c21 (stereo not given)	53.8 µM	
CC(=O)OCC1Cc2c(-c3ccccn3)cccc2-c2c(O)ccc(C)c21 (stereo not given)	61.2 µM	
CCc1ccc(O)c2c1C(COC(C)=O)Cc1c(-c3ccccn3)cccc1-2 (stereo not given)	33.1 µM	
CC(=O)OCC1Cc2c(-c3ccccn3)cccc2-c2c(O)ccc(Cc3ccccc3)c21 (stereo not given)	11.4 µM	
OCC1Cc2c(-c3ccc(Cl)cn3)cccc2-c2c(O)ccc(-c3ccc(Br)cc3)c21 (stereo not given)	4.71 µM	IC50 [3]: 10.5 µM
CC(=O)OCC1Cc2c(-c3ccccn3)cccc2-c2c(O)ccc(-c3ccc(Br)cc3)c21 (stereo not given)	6.44 µM	
CC(=O)OCC1Cc2c(-c3cc(-c4ccccc4)ccn3)cccc2-c2c(O)ccc(C)c21 (stereo not given)	5.65 µM	
CC(=O)OCC1Cc2c(-c3ncccc3C)cccc2-c2c(O)ccc(C)c21 (stereo not given)	58.9 µM	
CC(=O)OCC1Cc2c(-c3ccc(F)cn3)cccc2-c2c(O)ccc(-c3ccc(Br)cc3)c21 (stereo not given)	4.29 µM	IC50 [3]: 7.81 µM
CC(=O)OCC1Cc2c(-c3ccc(C=O)cn3)cccc2-c2c(O)ccc(-c3ccc(Br)cc3)c21 (stereo not given)	8.89 µM	
CC(=O)OCC1Cc2c(-c3ccccn3)ccc(F)c2-c2c(O)ccc(C)c21 (stereo not given)	> 100 µM	
CC(=O)OCC1Cc2c(-c3ccccn3)ccc(Cl)c2-c2c(O)ccc(C)c21 (stereo not given)	85.6 µM	
CC(=O)OCC1Cc2c(-c3cc(-c4ccccc4)ccn3)cccc2-c2c(O)ccc(-c3ccc(Br)cc3)c21 (stereo not given)	2.46 µM	IC50 [3]: 17.7 µM
CC(=O)OCC1Cc2c(-c3ccccn3)cccc2-c2c(O)ccc(C(C)C)c21 (stereo not given)	29.5 µM	
CC(=O)OCC1Cc2c(-c3ccc4ccccc4n3)cccc2-c2c(O)ccc(C)c21 (stereo not given)	13.8 µM	
CC(=O)OCC1Cc2c(-c3ccc(Br)cn3)cccc2-c2c(O)ccc(C)c21 (stereo not given)	18.5 µM	
CC(=O)OCC1Cc2c(-c3cc(C)ccn3)cccc2-c2c(O)ccc(-c3ccc(Br)cc3)c21 (stereo not given)	9.82 µM	
CC(=O)OCC1Cc2c(-c3cc4ccccc4cn3)cccc2-c2c(O)ccc(C)c21 (stereo not given)	12 µM	
CC(=O)OCC1Cc2c(-c3ccc(S(C)(=O)=O)cn3)cccc2-c2c(O)ccc(-c3ccc(Br)cc3)c21 (stereo not given)	6.65 µM	
CC(=O)OCC1Cc2c(-c3ccc(-c4ccccc4)cn3)cccc2-c2c(O)ccc(-c3ccc(Br)cc3)c21 (stereo not given)	8.28 µM	
C[C@]12CC[C@H]3[C@@H](CCC4=CC(=O)CC[C@@]43C)[C@@H]1CC[C@@H]2O [TESTOSTERONE]		t1/2 [6]: 0.4603 h
O=c1ccc2ccc(O)cc2o1 [UMBELLIFERONE]		t1/2 [7]: 0.2588 h
